Here are results for 23 molecules from ChEMBL document CHEMBL1156149, “Cyclic sulfones as novel P3-caps for hepatitis C virus NS3/4A (HCV NS3/4A) protease inhibitors: synthesis and evaluation of inhibitors with improved potency and pharmacokinetic profiles” (J Med Chem, 2010).

A short description of series [1]: Inhibition of HCV NS3/4A protease. Further details: species or system Hepacivirus hominis.
Series [2] concerns Hepatitis C virus. Kind of series: Antiviral activity against Hepatitis C virus infected in human hepatoma cells assessed as inhibition of viral replication. The format is functional, organism-based, Hepacivirus hominis.
A short description of series [3]: AUC (0 to 24 hrs) in monkey at 3 mg/kg, po. The series is classed as ADME, organism-based, Macaca mulatta. The conditions noted are these: rhesus monkey, plasma. On the set-up: time < 24 hr, dose 3 mg/kg, route oral.
Series [4] can be described thus: Plasma concentration in monkey at 3 mg/kg, po after 8 hrs. The format is ADME, organism-based, Macaca mulatta. On the set-up: dose 3 mg/kg, route oral. The conditions noted are these: rhesus monkey.
Series [5] in a line: Ratio of plasma concentration in monkey at 3 mg/kg, po after 8 hrs to EC90 for Hepatitis C virus. The series is classed as ADME, organism-based. Conditions: in vivo. Further details: dose 3 mg/kg, route oral.
Series [6] is described as follows: AUC in monkey at 3 mg/kg. Conditions: rhesus monkey, plasma. On the set-up: dose 3 mg/kg. The format is ADME, organism-based, Macaca mulatta. The method in brief: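 Oral dosing of monkeys at 3 mpk, with compound suspended in 0.4% methylcellulose. Exposure was reported as plasma AUC(0-24h) in μM h. Plasma concentration at 8 h was also taken and expressed as a ratio to cellular EC90.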

A short description of series [7]: Bioavailability in monkey at 3 mg/kg. The series is classed as ADME, organism-based, Macaca mulatta. The conditions noted are these: rhesus monkey, in vivo.
The nature of series [8]: AUC in rat at 10 mg/kg. The conditions noted are these: plasma. On the set-up: dose 10 mg/kg. The format is ADME, organism-based. The method, boiled down:
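Rats were given compound orally at 10 mg/kg in 0.4% methylcellulose in water. Blood was sampled periodically and pooled (rapid rat protocol). Plasma exposure was reported as AUC(0-6h) in μM h.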

The nature of series [9]: AUC (0 to 6 hrs) in rat at 10 mg/kg, po. The format is ADME, organism-based. On the set-up: time < 6 hr, dose 10 mg/kg, route oral. The conditions noted are these: plasma. The method in brief: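 Rats dosed orally at 10 mg/kg in 0.4% methylcellulose in water, in a rapid rat protocol. Blood was withdrawn periodically and pooled, and plasma AUC was calculated over the stated interval.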

With `CCC[C@H](NC(=O)[C@@H]1C2C(CN1C(=O)[C@@H](NC(=O)NC1([C@H]3CCCS3(=O)=O)CCCCC1)C(C)(C)C)C2(C)C)C(=O)C(=O)NC1CC1` (single isomer, unassigned), affinity in series [1] was put at a Ki of 4 nM. In addition, the 90% effect concentration (EC90) – broadly, the concentration at which the effect reaches the 90% level – in series [2] was 20 nM.

For `CCCC[C@H](NC(=O)[C@@H]1C2C(CN1C(=O)[C@@H](NC(=O)NC1([C@@H]3CCCCS3(=O)=O)CCCCC1)C(C)(C)C)C2(C)C)C(=O)C(=O)NC1CC1` (single isomer, unassigned), the Ki (commonly the dissociation constant of the complex between target and ligand, obtained from inhibition or displacement) in series [1] came out at 11 nM. Also, in series [2], the 90% effect concentration (EC90) amounted to 60 nM.

In turn, `CCCC[C@H](NC(=O)[C@@H]1C2C(CN1C(=O)[C@@H](NC(=O)NC1([C@@H]3CCS3(=O)=O)CCCCC1)C(C)(C)C)C2(C)C)C(=O)C(=O)NC1CC1` (single isomer, unassigned) showed a Ki in series [1] of 5 nM. In series [2], the EC90 turned out to be 120 nM.

`CCCC[C@H](NC(=O)[C@@H]1[C@H]2[C@@H](CN1C(=O)[C@@H](NC(=O)NC1([C@H]3CCCCS3(=O)=O)CCCCC1)C1(C)CCCCC1)C2(C)C)C(=O)C(=O)NC1CC1` had a Ki in series [1] of 8 nM. The EC90 in series [2] turned out to be 100 nM.

Consider `CC(C)(C)[C@H](NC(=O)NC1([C@H]2CCCS2(=O)=O)CCCCC1)C(=O)N1C[C@@H]2[C@H]([C@H]1C(=O)N[C@@H](CCC1CC1)C(=O)C(=O)NC1CC1)C2(C)C`, for which the Ki in series [1] stood at 4 nM. Also, the 90% effect concentration (EC90) in series [2] amounted to 40 nM.

Regarding `CCC[C@H](NC(=O)[C@@H]1[C@H]2[C@@H](CN1C(=O)[C@@H](NC(=O)NC1([C@H]3CCCCS3(=O)=O)CCCCC1)C(C)(C)C)C2(C)C)C(=O)C(=O)NC1CC1`, the Ki in series [1] is 12 nM. The EC90 in series [2] was determined as 40 nM.

In series [1], `C=CCNC(=O)C(=O)C(CCC)NC(=O)[C@@H]1[C@H]2[C@@H](CN1C(=O)[C@@H](NC(=O)NC1([C@H]3CCCS3(=O)=O)CCCCC1)C(C)(C)C)C2(C)C` (mixture of isomers) returned a Ki of 6 nM. Also, the EC90 in [2] is 35 nM.

Take `CC1(C)C2CN(C(=O)[C@@H](NC(=O)NC3([C@H]4CCCCS4(=O)=O)CCCCC3)C(C)(C)C)[C@H](C(=O)N[C@@H](CCC3CC3)C(=O)C(=O)NC3CC3)C21` (single isomer, unassigned): affinity in [1] was put at a Ki of 6 nM. Besides, the EC90 in [2] worked out at 40 nM.

With `CCC[C@H](NC(=O)[C@@H]1C2C(CN1C(=O)[C@@H](NC(=O)NC1([C@H]3CCCS3(=O)=O)CCCCC1)C1(C)CCCCC1)C2(C)C)C(=O)C(=O)NC1CC1` (single isomer, unassigned), the Ki in [1] came to 2 nM. The EC90 in series [2] stood at 20 nM. Also, in series [3], the AUC(0-t) – broadly, the area under the concentration-time curve up to a stated or last time point – at 24 h is 20.8 µM·h. Also, the concentration at 8 h in series [4] was determined as 934 nM. Also, the Ratio in series [5] was 47.

As for `CCCC[C@H](NC(=O)[C@@H]1C2C(CN1C(=O)[C@@H](NC(=O)NC1([C@H]3CCCS3(=O)=O)CCCCC1)C1(C)CCCCC1)C2(C)C)C(=O)C(=O)NC1CC1` (single isomer, unassigned), the affinity in series [1], expressed as Ki, was 3 nM. Also, the EC90 in series [2] amounted to 20 nM. In addition, the AUC(0-t) at 24 h in [3] is 9 µM·h. The same molecule displayed a concentration at 8 h in series [4] of 742 nM. The Ratio in series [5] is listed as 37.

Turning to `C=CCNC(=O)C(=O)[C@H](CCCC)NC(=O)[C@@H]1C2C(CN1C(=O)[C@@H](NC(=O)NC1([C@H]3CCCS3(=O)=O)CCCCC1)C(C)(C)C)C2(C)C` (single isomer, unassigned), in [1], affinity was put at a Ki of 3 nM. The EC90 in series [2] was determined as 30 nM. This molecule also displayed an AUC(0-t) at 24 h in [3] of 2.2 µM·h.

In series [1], `CCC[C@H](NC(=O)[C@@H]1[C@H]2[C@@H](CN1C(=O)[C@@H](NC(=O)NC1([C@H]3CCCCS3(=O)=O)CCCCC1)C1(C)CCCCC1)C2(C)C)C(=O)C(=O)NC1CC1` gave an inhibition constant Ki of 7 nM. In series [2], the EC90 stood at 50 nM.

`CC1([C@H](NC(=O)NC2([C@H]3CCCS3(=O)=O)CCCCC2)C(=O)N2C[C@@H]3[C@H]([C@H]2C(=O)N[C@@H](CCC2CC2)C(=O)C(=O)NC2CC2)C3(C)C)CCCCC1`: the Ki in series [1] came to 3 nM. Moreover, the EC90 in series [2] is 40 nM. The same molecule showed an AUC(0-t) at 24 h in [3] of 3.5 µM·h. In addition, in series [4], the concentration at 8 h amounted to 303 nM. Also, the Ratio in series [5] was found to be 8.

The molecule `C=CCNC(=O)C(=O)[C@H](CCCC)NC(=O)[C@@H]1[C@H]2[C@@H](CN1C(=O)[C@@H](NC(=O)NC1([C@H]3CCCCS3(=O)=O)CCCCC1)C(C)(C)C)C2(C)C` yielded a Ki in series [1] of 12 nM. Moreover, in series [2], the EC90 amounted to 60 nM.

For `CC(C)(C)NC(=O)N[C@H](C(=O)N1C[C@H]2[C@@H]([C@H]1C(=O)NC(CC1CCC1)C(=O)C(N)=O)C2(C)C)C(C)(C)C` (some centres undefined) [BOCEPREVIR], the Ki in series [1] worked out at 14 nM. For the same molecule, the figures for the AUC in series [6] and in series [8] were 0.12 µM·h and 1.52 µM·h, respectively. Besides, in series [2] (read-out: EC90), the EC90 was found to be 350 nM. Also, in series [3], the AUC(0-t) at 24 h was 0.12 µM·h. Also, in series [7], the bioavailability (as a rule, the share of a dose that reaches the circulation, judged against a reference dose that is usually intravenous) was 4%.

In the case of `C=CCNC(=O)C(=O)[C@H](CCC)NC(=O)[C@@H]1C2C(CN1C(=O)[C@@H](NC(=O)NC1([C@H]3CCCCS3(=O)=O)CCCCC1)C(C)(C)C)C2(C)C` (single isomer, unassigned), the Ki in series [1] is 3 nM. For the same molecule, the EC90 in [2] worked out at 30 nM.

`CCCC[C@H](NC(=O)[C@@H]1C2C(CN1C(=O)[C@@H](NC(=O)NC1([C@H]3CCS3(=O)=O)CCCCC1)C(C)(C)C)C2(C)C)C(=O)C(=O)NC1CC1` (single isomer, unassigned) came in with a Ki in series [1] of 10 nM. Moreover, the EC90 in series [2] turned out to be 60 nM.

Consider `CCCC[C@H](NC(=O)[C@@H]1C2C(CN1C(=O)[C@@H](NC(=O)NC1([C@H]3CCCS3(=O)=O)CCCCC1)C(C)(C)C)C2(C)C)C(=O)C(=O)NC1CC1` (single isomer, unassigned), for which the Ki in series [1] was determined as 4 nM. In addition, the EC90 in [2] was determined as 20 nM. This molecule registered an AUC(0-t) at 24 h in series [3] of 0.4 µM·h. The concentration at 8 h in series [4] stood at 10 nM. In series [5], the Ratio was found to be 0.5. Further, in series [9], the AUC(0-t) at 6 h came out at 0.9 µM·h.

In [1], `C=CCNC(=O)C(=O)[C@H](CCC1CC1)NC(=O)[C@@H]1[C@H]2[C@@H](CN1C(=O)[C@@H](NC(=O)NC1([C@H]3CCCCS3(=O)=O)CCCCC1)C(C)(C)C)C2(C)C` gave a Ki of 4 nM. For the same molecule, in [2], the EC90 was 40 nM.

In turn, `CCCC[C@H](NC(=O)[C@@H]1[C@H]2[C@@H](CN1C(=O)[C@@H](NC(=O)NC1([C@H]3CCCCS3(=O)=O)CCCCC1)C(C)(C)C)C2(C)C)C(=O)C(=O)NC1CC1` came in with a Ki in series [1] of 10 nM. The EC90 in [2] was found to be 50 nM.

Consider `CCCC[C@H](NC(=O)[C@@H]1C2C(CN1C(=O)[C@@H](NC(=O)NC1([C@@H]3CCCS3(=O)=O)CCCCC1)C(C)(C)C)C2(C)C)C(=O)C(=O)NC1CC1` (single isomer, unassigned), for which the Ki in [1] was 4 nM. Moreover, the EC90 in series [2] was found to be 30 nM.

In turn, `C=CCNC(=O)C(=O)[C@H](CCC1CC1)NC(=O)[C@@H]1C2C(CN1C(=O)[C@@H](NC(=O)NC1([C@H]3CCCS3(=O)=O)CCCCC1)C(C)(C)C)C2(C)C` (single isomer, unassigned) gave a Ki in series [1] of 4 nM. For the same molecule, the EC90 in series [2] amounted to 35 nM.

Take `CC1(NC(=O)N[C@H](C(=O)N2C[C@@H]3[C@H]([C@H]2C(=O)NC(CC2CCC2)C(=O)C(N)=O)C3(C)C)C(C)(C)C)CCCCC1` (some centres undefined): in series [1], the Ki is 9 nM. Moreover, in [2] (read-out: EC90), the EC90 stood at 200 nM.
